Sampled rows, rich in hits. Any-hit rate of the full collection: about 1.3%.
RAD54 inh: inhibitors of human RAD54 branch migration; RAD54 Holliday junction branch migration, FAM/BHQ fluorescence; inhibition, % at 10.4 µM; 0.14% of 360,000 active;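 active = mean normalized replicate activity at least 40 and at least half of replicates scoring 40 or more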;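 also: 0% = median of neutral control wells and 100% = median of positive control wells; inhibitors cause a drop in the FAM fluorescence signal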
INS-1E GSIS act: primary screen for activators of insulin secretion dependent on glucose, INS-1E cells, GLuc reporter luminescence; INS-1E GLuc reporter insulin secretion, 2-3 h; activation, % at 16.6 µM; 0.61% of 370,000 active;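 active = lowest replicate activation of at least 40%, so every replicate reaches that level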;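 also: 0% = median of neutral control wells and 100% = median of IBMX positive control wells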
MLL AF4-AF9 inh: inhibitors of human MLL-AF4/AF9 interaction. AlphaScreen, biotin-AF4 peptide binding to FLAG-AF9. inhibition, % at 10 µM. 0.47% of 350,000 active. AID 651704;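 active = every replicate reaching a set inhibition limit, whatever the replicate mean, cut at about 25% in these data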;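 also: 0% = plate neutral control median and 100% = total signal loss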
S100A4 MyoIIA: S100A4-myosin IIA interaction inhibition; S100A4/TAMRA-MyoIIA peptide fluorescence polarization; inhibition, % at 10.7 µM; 0.14% of 360,000 active;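 active = mean inhibition of at least 70% across replicates, with every replicate also reaching that level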
Target sequence (P26447 whole entry, looked up): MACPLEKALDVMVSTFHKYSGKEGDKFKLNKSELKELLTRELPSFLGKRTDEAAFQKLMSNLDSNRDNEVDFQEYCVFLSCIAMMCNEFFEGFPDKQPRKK
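Test system: S100A4 monomer protein; Medium: HEPES pH 7.2 with CaCl2, KCl, NaCl, DTT, Triton; Probe or stimulus: TAMRA-labelled myosin IIA heavy-chain peptide probe, 5 nM; Doses: one dose per compound; Times: polarization read 5 min after assay mix addition, stable 5–60 min; Benchmarks: neutral control DMSO, positive control TFP.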
RAD52 inh: inhibitors of human RAD52 DNA annealing. P43351. recombinant RAD52 DNA annealing, FRET fluorescence. inhibition, % at 18.7 µM. 0.46% of 360,000 active. AID 651710;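 active = every replicate showing at least 50% inhibition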
Target sequence (P43351 whole entry, looked up): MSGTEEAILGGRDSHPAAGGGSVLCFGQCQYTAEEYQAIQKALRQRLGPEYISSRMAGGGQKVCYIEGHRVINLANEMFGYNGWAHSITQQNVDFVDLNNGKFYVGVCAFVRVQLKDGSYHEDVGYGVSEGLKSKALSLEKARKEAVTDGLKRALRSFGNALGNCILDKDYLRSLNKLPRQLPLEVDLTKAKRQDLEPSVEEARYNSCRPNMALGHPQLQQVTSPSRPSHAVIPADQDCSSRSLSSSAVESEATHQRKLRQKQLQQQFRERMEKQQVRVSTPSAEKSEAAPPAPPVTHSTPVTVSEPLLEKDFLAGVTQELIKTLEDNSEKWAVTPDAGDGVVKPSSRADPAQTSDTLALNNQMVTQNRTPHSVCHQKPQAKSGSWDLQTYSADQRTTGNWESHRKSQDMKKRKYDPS
Active calls of the source: *; i = inactive; ? = inconclusive; / = not tested or not shown; + = active, no number; ! = not active in a repeat.

SMILES	RAD54 inh	INS-1E GSIS act	MLL AF4-AF9 inh	S100A4 MyoIIA	RAD52 inh
CC(C)NC(=O)N(C)C[C@@H]1Oc2ccc(NS(=O)(=O)c3cn(C)cn3)cc2CC(=O)N([C@H](C)CO)C[C@@H]1C	10	3	-1	-15	-2
CN(C)CCOc1ccc(/C(=C(/CCCl)c2ccccc2)c2ccccc2)cc1	-10	104*	?	-1	17
COc1ccc(C#Cc2ccc([C@@H]3[C@H]4CN(C(=O)Nc5cccc(F)c5)CCCCN4[C@H]3CO)cc2)cc1	10	14	/	/	-25
CC(=O)Nc1nc(C)nc(-c2ccccc2OC(C)=O)n1	9	45*	5	4	-16
COc1cccc(-c2ccc3c(c2)O[C@H](CN(C)C(=O)c2ccccc2F)[C@H](C)CN([C@@H](C)CO)S3(=O)=O)c1	-5	-15	-10	-12	19
COc1cc(/C=N/N2CCN(c3ccc(Cl)cc3)CC2)cc(OC)c1OC(C)=O	-3	4	0	-2	-6
CC(C)C#Cc1ccc([C@@H]2[C@@H](C#N)N(C(=O)c3cccc(F)c3)[C@H]2CO)cc1	0	5	-2	-7	4
C=CC[n+]1c(-c2ccc(Cl)cc2Cl)csc1Nc1ccc(NC(C)=O)cc1	/	19	44*	2	-16
COc1ccc(CCNC(=O)c2cc(-c3ccco3)nc3ccccc23)cc1	/	21	-2	?	2
CC[C@@H](C)[C@H](CNC)NC[C@@H](Cc1cccc2ccccc12)NCCc1cccc(C(F)(F)F)c1	5	+	/	-10	14
COc1ccccc1C#Cc1ccc2c(c1)[C@H]1[C@H](CCN1C(=O)CN1CCOCC1)[C@H](CO)N2	-1	-5	/	/	/
C[C@@H]1CN([C@H](C)CO)C(=O)c2cc(NS(=O)(=O)c3ccc(F)cc3)ccc2O[C@@H](C)CCCCO[C@@H]1CN(C)S(=O)(=O)c1ccc(Cl)cc1	-29	2	-2	-4	14
CC1CCC(NCCNC(=O)c2ccco2)CC1 (centres undefined)	0	44*	0	-6	-13
CC(OC(=O)C1COc2ccccc2O1)C(=O)c1ccccc1 (centres undefined)	-2	48*	-6	-2	-8
C[C@@H]1CN([C@@H](C)CO)C(=O)c2cc(C#CCc3ccccc3)cnc2O[C@@H]1CN(C)C(=O)C1CC1	3	16	-4	13	-14
COc1ccc(NC(=O)Nc2ccc3c(c2)C(=O)N([C@@H](C)CO)C[C@H](C)[C@H](CN(C)Cc2ccccc2)OCCCC[C@H](C)O3)cc1	3	-26	10	4	57*
COc1ccc(-c2cccc(C(=O)Nc3ccc(C)cc3)c2)cc1	-2	99*	/	/	/
Cc1cc(NCCCCCCCNc2cc(C)nc3cc([N+](=O)[O-])ccc23)c2ccc([N+](=O)[O-])cc2n1	/	/	6	-1	77*
C[C@@H]1CCCCO[C@H](CN(C)CC2CC2)[C@@H](C)CN([C@H](C)CO)C(=O)c2cc(NC(=O)Nc3ccc4c(c3)OCO4)ccc2O1	5	-2	25*	-21	23
CCC(=O)N1CC2(CN(Cc3ccccc3Cl)C2)c2c([nH]c3cc(OC)ccc23)[C@H]1CO	/	-6	30*	-1	21
O=C(NC1CCC1)[C@@H]1[C@@H](CO)[C@@H]2Cn3c(ccc(-c4ccccc4F)c3=O)[C@@H]2N1Cc1ccccn1	/	17	-2	4	-2
C/C(=N\NC(=O)c1cc(-c2ccc(Cl)s2)[nH]n1)c1ccncc1	-2	10	43*	1	-14
c1ccc2c(c1)OCC(c1nnc3n1-c1ccccc1SC3)O2 (centres undefined)	3	/	/	/	/
C[C@@H]1CCCCO[C@@H](CN(C)C(=O)C2CCCCC2)[C@H](C)CN([C@@H](C)CO)C(=O)c2cc(NC(=O)Nc3ccc4c(c3)OCO4)ccc2O1	7	-1	0	-4	0
Cc1cccc(N2CCN(C(=O)CCC(=O)N3CC(C)Oc4ccccc43)CC2)c1C (centres undefined)	-6	/	-13	1	3
SMILES	RAD54 inh	INS-1E GSIS act	MLL AF4-AF9 inh	S100A4 MyoIIA	RAD52 inh
CCCNC(=O)N1C[C@H](C)[C@H](OC)CN(C)C(=O)c2ccc(NC(C)=O)cc2OC[C@H]1C	/	8	1	/	/
O=C(C1CCC1)N1CC[C@H]2[C@H](CO)Nc3ccc(C#Cc4cccc(F)c4)cc3[C@H]21	-4	-1	3	-24	-4
CCCC#Cc1ccc([C@@H]2[C@@H](CO)N3CCCCN(Cc4ccncc4)C[C@@H]23)cc1	4	-12	6	-18	-12
CC(C)CCNC(=O)CCC(=O)NNc1nc2ccccc2c2nc(-c3ccccc3)nn12	-5	-7	/	/	/
O=C(O)CSc1ncnc2sc3c(c12)CCC3	1	/	/	/	/
CC1=CN2C(=N)/C(=C/c3cn(CCCOc4ccccc4C)c4ccccc34)C(=O)N=C2S1	3	47*	/	/	/
CCCN(C)C[C@@H]1Oc2ncc(-c3cccc(C#N)c3)cc2C(=O)N([C@H](C)CO)C[C@@H]1C	2	-8	1	4	-8
CCCn1c2ccccc2c2cn[nH]c(=O)c21	-3	47*	-2	-1	-7
C#CCOCCOCCOCCNc1nc(N2CCN(C(=O)CCCCCCCCCCNC(=O)[C@H](CO)n3cc(CCCSC)nn3)CC2)nc(N2CCN(C(=O)CCCCCCCCCCNC(=O)[C@H](CCCCN)n3cc(CCO)nn3)CC2)n1	-3	-9	19	2	55*
C[C@@H]1CN([C@@H](C)CO)C(=O)CCCn2cc(nn2)CO[C@H]1CN(C)C(=O)Nc1ccc(N2CCN(C)CC2)cc1	9	5	11	19	68*!
Cc1ccc(C=Nc2ccc(N(C)C)cc2)o1	9	-16	59*	-6	16
CCOc1ccc(Nc2oc(-c3ccc(Cl)cc3)nc2C#N)cc1	-4	73*	/	/	/
COc1ccc2c3c(n(C)c2c1)[C@@H](CO)N(CC1CC1)CC31CN(Cc2ccc(F)cc2)C1	/	-8	30*	-6	38
CCN1/C(=C/c2ccc3cc(C)cc(C)c3[n+]2CC)Sc2cc(C)ccc21	i	-40	28*	16	i
O=S(=O)(c1ccc(F)cc1)N1CCCCN2[C@H](CO)[C@H](c3ccc(C#CC4CCCC4)cc3)[C@H]2C1	-3	/	6	22	58*
O=C1C=C(N(CCO)Cc2ccccc2)c2ccccc2C1=O	-2	/	/	/	/
COc1cc(CN2C[C@@H]3N[C@H](C2)C3c2ccc(/C=C/c3ccccc3)cc2)cc(OC)c1 (some centres undefined)	/	84*!	/	/	/
CCCn1c(O)c(N=NC(=O)c2cccnc2)c2cc(Br)ccc21	-2	41*	2	-1	-5
COc1cc(CC(=O)O)c([N+](=O)[O-])cc1OC	/	-10	8	0	-1
C(=N\Nc1nc2ccccc2[nH]1)/c1ccccc1	3	5	7	-2	1
CCOc1ccc(CCNC(=O)COC(=O)c2nccnc2N)cc1OCC	-8	51*	2	-2	-7

Screening data from PubChem BioAssay.
